Assay results of several laboratories.
Lines come from different studies, so protocols differ.
mraY: mraY (Staphylococcus aureus, UniProt Q2FZ93)
DCLK3: Serine/threonine-protein kinase DCLK3 (DCLK3, Homo sapiens, UniProt Q9C098)

SMILES | target | assay | system | setting | measurement | value
COc1ccc2oc(-c3ccc4nc(N)oc4c3)c/c(=N\c3ccccc3NC(=O)CCN)c2c1 | Testis-specific serine/threonine-protein kinase 1 (TSSK1B, Homo sapiens, UniProt Q9BXA7) | binding | – | 1 µM | remaining binding | 100%
CCCC[C@H](NC(=O)[C@H](Cc1c[nH]c2ccccc12)N(C)C(=O)C1(O)C[C@H](O)[C@@H](NC(C)=O)[C@H]([C@H](O)[C@H](O)CO)O1)C(=O)N[C@@H](CC(=O)O)C(=O)N[C@@H](Cc1cccc(Br)c1)C(N)=O (stereo partly drawn) | Gastrin/cholecystokinin type B receptor (CCKBR, Homo sapiens, UniProt P32239) | β-arrestin recruitment, agonist | HTLA | – | Emax | 102%
Cc1cc(-c2ccnc3[nH]cc(F)c23)cc(F)c1[C@@]1(O)[C@H](C)CN(C2CCS(=O)(=O)CC2)C[C@@H]1C | Rho-associated protein kinase 1 (ROCK1, Homo sapiens, UniProt Q13464) | enzyme activity, inhibitor | – | 15 nM | remaining activity | 31.3%
CCN1/C(=C/C(C)=O)Sc2ccc(F)cc21 | B1 bradykinin receptor (BDKRB1, Homo sapiens, UniProt P46663) | ligand displacement, radioligand | – | 10 µM | inhibition | 0%
CCCCCCC#Cc1cncc(-c2nnc(SC[C@H]3O[C@@H](n4ccc(=O)[nH]c4=O)[C@H](O)[C@@H]3O)n2CCO)c1 | mraY | cell-free assay, inhibitor | – | 250 µM | inhibition | 22%
C[C@]1(O)CCCN(c2nc(Nc3ccc(S(=O)(=O)N[C@H]4CC[C@H](CN5CCN(c6ccc(C7CCC(=O)NC7=O)cc6F)CC5)CC4)cc3Cl)ncc2C(F)(F)F)C1 (stereo partly drawn) | DCLK3 | binding, competition with immobilised ligand | – | 1 µM | remaining binding | 52%
C1=C/COCc2cc(ccc2OCCN2CCCC2)Nc2nccc(n2)-c2cccc(c2)COC/1 | Receptor-type tyrosine-protein kinase FLT3 (FLT3, Homo sapiens, UniProt P36888, R834Q) | binding | – | 0.1 µM | remaining binding | 17%
CCCCC(=O)Nc1ccc(-c2ccc3ncn(CCC)c(=O)c3c2)cn1 | Atypical kinase COQ8B, mitochondrial (COQ8B, Homo sapiens, UniProt Q96D53) | binding, competition with immobilised ligand | – | 0.5 µM | remaining binding | 99%
CCCCCCC#Cc1cncc(-c2nnc(SCc3ccc(Cl)cc3)n2CCCN)c1 | mraY | cell-free assay, inhibitor | – | 250 µM | inhibition | 34%
Cc1cc(S(=O)(=O)N[C@H]2CC[C@H](CN3CCN(c4ccc(C5CCC(=O)NC5=O)cc4F)CC3)CC2)ccc1Nc1ncc(C(F)(F)F)c(N2CCC[C@](C)(O)C2)n1 (stereo partly drawn) | DCLK3 | binding, competition with immobilised ligand | – | 1 µM | remaining binding | 28%
NC/C(=C\F)COc1cccc(Cn2c(=S)[nH]c(=O)c3[nH]cnc32)c1 | Melatonin receptor type 1A (MTNR1A, Homo sapiens, UniProt P48039) | ligand displacement, radioligand | – | 10 µM | inhibition | < 50%
C[C@]1(O)CCCN(c2nc(Nc3ccc(S(=O)(=O)N[C@H]4CC[C@H](CN5CCN(c6ccc(C7CCC(=O)NC7=O)cc6F)CC5)CC4)cc3F)ncc2C(F)(F)F)C1 (stereo partly drawn) | DCLK3 | binding, competition with immobilised ligand | – | 1 µM | remaining binding | 43%
CCCCCCC#Cc1cncc(-c2nnc(SCc3cc([N+](=O)[O-])cc([N+](=O)[O-])c3)n2C2CCNCC2)c1 | mraY | cell-free assay, inhibitor | – | 250 µM | inhibition | > 80%
Cc1n[nH]c2ccc3nc(-c4ccc(C(=O)NCCN(C)C)cc4F)c4c(c3c12)CCCC4 | Receptor-type tyrosine-protein kinase FLT3 (FLT3, Homo sapiens, UniProt P36888, ITD) | enzyme activity, inhibitor, radiometric | – | 0.5 µM | remaining activity | 13%
C[C@H](NC(=O)C(=O)Nc1ccccc1C(C)(C)C)C(=O)N[C@@H](CC(=O)O)C(=O)COc1c(F)c(F)cc(F)c1F | Caspase-4 (CASP4, Homo sapiens, UniProt P49662) | enzyme activity, inhibitor | – | – | kinact/KI | 19200 M⁻¹ s⁻¹
